Experimental data reported in publication PMC10620946 (Journal of medicinal chemistry, 2021).

What was measured:
H-RNase L = target: T1, H-RNase L (Homo sapiens, UniProt Q05823); experiment: RNase L mediated rRNA cleavage in intact A549 cells; type: cell-based; settings: 3-100 μM inhibitor, 4 h, then 20 μM trimeric 2-5A 2 h
T1 sequence (Q05823 1-741): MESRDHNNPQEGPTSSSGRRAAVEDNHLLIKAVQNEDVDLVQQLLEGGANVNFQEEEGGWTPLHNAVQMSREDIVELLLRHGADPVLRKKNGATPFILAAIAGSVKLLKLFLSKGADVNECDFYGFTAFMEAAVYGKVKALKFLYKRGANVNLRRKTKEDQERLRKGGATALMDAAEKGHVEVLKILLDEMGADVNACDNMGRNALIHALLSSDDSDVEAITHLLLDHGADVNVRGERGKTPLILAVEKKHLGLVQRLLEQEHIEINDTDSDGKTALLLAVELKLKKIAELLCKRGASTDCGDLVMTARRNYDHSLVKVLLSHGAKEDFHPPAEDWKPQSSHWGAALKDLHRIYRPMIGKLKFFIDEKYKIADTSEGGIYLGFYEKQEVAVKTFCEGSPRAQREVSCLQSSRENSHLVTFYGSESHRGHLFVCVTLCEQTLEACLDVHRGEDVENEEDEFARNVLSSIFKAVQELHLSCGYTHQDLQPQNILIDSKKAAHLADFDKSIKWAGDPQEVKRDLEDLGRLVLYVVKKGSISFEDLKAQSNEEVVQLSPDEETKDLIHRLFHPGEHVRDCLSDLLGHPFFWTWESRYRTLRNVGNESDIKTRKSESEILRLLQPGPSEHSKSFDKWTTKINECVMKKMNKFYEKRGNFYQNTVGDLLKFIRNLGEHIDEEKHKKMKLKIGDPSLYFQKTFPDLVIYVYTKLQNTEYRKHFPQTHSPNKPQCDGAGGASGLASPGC

P-RNase L21-732 = experiment: STD-NMR binding; design: species or system porcine; settings: for STD-NMR signal (binding to P-RNase L): 10 μM P-RNase L21-732, 400 μM fragment; for STD-NMR binding to RNase L dimer: 2-5A in molar excess to RNase L; for STD-NMR binding with ATP/MgCl2: ATP/MgCl2 or mixture of 2-5A and ATP/MgCl2 in molar excess to RNase L; for STD-NMR binding to monomeric RNase L: absence of 2-5A
[1] = target: T2, human RNase L (H-RNase L) (Homo sapiens, UniProt Q05823); experiment: FRET based enzyme assay of RNA substrate cleavage, H-RNase L; type: biochemical; settings: for IC50 against RNase L, in words: in vitro
T2 sequence (Q05823 1-741): T1 sequence (Q05823 1-741)

[2] = target: porcine RNase L (P-RNase L) (Sus scrofa, UniProt A5H025); experiment: FRET based enzyme assay of RNA substrate cleavage, P-RNase L; type: biochemical
RNase L [3] = settings: cited from earlier work
P-RNase L = experiment: RNase L oligomerization assay; type: biochemical, porcine; settings: 40 μM compound, 2-5A up to 2 μM
Procedure, shortened: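 Full-length porcine RNase L (0.8 μM) with 5 mM MgCl₂, preincubated ±test compound 15 min on ice. 2-5A then added for a further 15 min on ice. Cross-linked with DMS (120 mg/mL stock in 0.4 M triethanolamine-HCl, pH 8.5) 1 h at room temperature. Denatured in SDS/β-mercaptoethanol loading buffer at 95 °C for 5 min. Resolved by 4-12% gradient SDS-PAGE with Coomassie G-250 stain and imaged.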

RNase L [4] = settings: cited from earlier work; remark: listed apart in the source

Which results are given for O=c1cc(-c2ccc(O)cc2)oc2c([C@@H]3O[C@H](CO)[C@@H](O)[C@H](O)[C@H]3O)c(O)cc(O)c12 [vitexin]?
inhibitory activity against RNase L in intact cells (rRNA cleavage) (H-RNase L): did not show any inhibitory activity; STD-NMR signal (binding to P-RNase L) (P-RNase L21-732): directly binds

With Cc1cc(C(=O)O)cc(Cl)n1 [RF03759] as the compound, how does the “STD-NMR signal (binding to P-RNase L)” value (P-RNase L21-732) read?
Its value is “positive”.

For O=c1c(O)c(-c2cc(O)c(O)c(O)c2)oc2cc(O)cc(O)c12 [myricetin], which “inhibitory activity against RNase L in intact cells (rRNA cleavage)” value (H-RNase L) is on record?
Its value is “identical inhibitory activity to that of VAL”.

What about the “inhibition of H-RNase L in vitro” value [1] of the same compound?
The value was “inhibited”.

What about the “STD-NMR binding to RNase L dimer” value (P-RNase L21-732) of the same compound?
The value was “positive STD signal”.

And the “STD-NMR binding with ATP/MgCl2” value (P-RNase L21-732)?
The value was “remained positive”.

And the “STD-NMR binding to monomeric RNase L” value (P-RNase L21-732)?
The value was “directly interacts”.

And the “inhibition of P-RNase L in vitro” value [2]?
The value was “inhibited”.

With CCN(CC)CCNC(=O)c1c(C)[nH]c(/C=C2\C(=O)Nc3ccc(F)cc32)c1C [sunitinib] as the compound, how does the “IC50 against RNase L in vitro, in words” value (RNase L [3]) read?
The value was “micromolar range”.

For Oc1ccc(Sc2ccc(O)cc2)cc1 [BTB10184], which “STD-NMR signal (binding to P-RNase L)” value (P-RNase L21-732) is on record?
The value was “positive”.

Which “inhibition of H-RNase L in vitro” value [1] does the source give for CCCCOC(=O)c1ccc(O)cc1 [AC40357] here?
Its value is “inhibited”.

And the “IC50 against RNase L, in words” value [1]?
Its value is “low millimolar”.

What about the “STD-NMR signal (binding to P-RNase L)” value (P-RNase L21-732) of the same compound?
Its value is “positive”.

And the “inhibition of P-RNase L in vitro” value [2]?
The value was “inhibited only H-RNase L”.

For C[S+]([O-])c1sc(Cl)c2c1C(=O)CCC2 (centres unmarked) [KM05073], which “STD-NMR signal (binding to P-RNase L)” value (P-RNase L21-732) is on record?
The value was “positive”.

Which “STD-NMR signal (binding to P-RNase L)” value (P-RNase L21-732) does the source give for O=C(O)c1ccc(Cl)nc1Cl [AC39661] here?
The value was “positive”.

What does the source list for O=c1c(O[C@@H]2O[C@H](CO)[C@H](O)[C@H](O)[C@H]2O)c(-c2ccc(O)c(O)c2)oc2cc(O)cc(O)c12 [hyperoside]?
suppression of 2-5A induced RNase L dimerization (cross-linking) (P-RNase L): did not suppress; inhibitory activity against RNase L in intact cells (rRNA cleavage) (H-RNase L): did not show any inhibitory activity; inhibition of H-RNase L in vitro [1]: inhibited; effect of 2-5A concentration on potency against H-RNase L ([1]; 2-5A 1, 5 and 20 nM): does not seem to have an effect; IC50 against RNase L, in words [1]: single-digit micromolar; STD-NMR binding to RNase L dimer (P-RNase L21-732): positive STD signal; STD-NMR binding with ATP/MgCl2 (P-RNase L21-732): remained positive; STD-NMR binding to monomeric RNase L (P-RNase L21-732): directly interacts; inhibition of P-RNase L in vitro [2]: inhibited; effect of 2-5A concentration on potency against P-RNase L ([2]; 2-5A 1, 5 and 20 nM): does not seem to have an effect

Which “inhibition of H-RNase L in vitro” value [1] does the source give for O=C(CCc1ccc(O)cc1)c1c(O)cc(O)cc1O [phloretin] here?
Its value is “inhibited”.

For O=C(O)c1cc(O)c(O)c(O)c1Oc1cc2c(=O)oc3c(O)c(O)cc4c(=O)oc(c1O)c2c34 [VAL, valoneic acid dilactone], which “EC50 for RNase L in intact cells, in words” value (RNase L [4]) is on record?
The value was “micromolar range”.

What about the “inhibition activity on RNase L in vitro, in words” value (RNase L [3]) of the same compound?
Its value is “nanomolar”.

With O=c1c(O)c(-c2ccc(O)cc2O)oc2cc(O)cc(O)c12 [morin] as the compound, how does the “inhibition of H-RNase L in vitro” value [1] read?
The value was “not active”.

And the “inhibition of P-RNase L in vitro” value [2]?
The value was “not active”.
